In ChEMBL document CHEMBL3784971, “Synthesis, characterization, antimicrobial and biofilm inhibitory studies of new esterquats” (Bioorg Med Chem Lett, 2016):
Active and inactive are the calls of the source. The calls are words filed in the database; no cut-off is given here.

Tests used:
Staphylococcus aureus [1] = assay: Antimicrobial activity against Staphylococcus aureus MTCC 96 assessed as growth inhibition after 24 hrs by agar well diffusion method; type: functional; details: MTCC 96, 24 h
Bacillus subtilis [2] = assay: Antimicrobial activity against Bacillus subtilis MTCC 121 assessed as growth inhibition after 24 hrs by agar well diffusion method; type: functional; details: MTCC 121, 24 h
Staphylococcus aureus [3] = assay: Antimicrobial activity against Staphylococcus aureus MLS16 MTCC 2940 assessed as growth inhibition after 24 hrs by agar well diffusion method; type: functional; details: MLS16 MTCC 2940, 24 h
Micrococcus luteus [4] = assay: Antimicrobial activity against Micrococcus luteus MTCC 2470 assessed as growth inhibition after 24 hrs by agar well diffusion method; type: functional; details: MTCC 2470, 24 h
Raoultella planticola [5] = assay: Antimicrobial activity against Klebsiella planticola MTCC 530 assessed as growth inhibition after 24 hrs by agar well diffusion method; type: functional; details: MTCC 530, 24 h
Escherichia coli [6] = assay: Antimicrobial activity against Escherichia coli MTCC 739 assessed as growth inhibition after 24 hrs by agar well diffusion method; type: functional; details: MTCC 739, 24 h
Pseudomonas aeruginosa = assay: Antimicrobial activity against Pseudomonas aeruginosa MTCC 2453 assessed as growth inhibition after 24 hrs by agar well diffusion method; type: functional; details: MTCC 2453, 24 h
Candida albicans [7] = assay: Antimicrobial activity against Candida albicans MTCC 3017 assessed as growth inhibition after 24 hrs by agar well diffusion method; type: functional; details: MTCC 3017, 24 h
Candida albicans [8] = assay: Antimicrobial activity against Candida albicans MTCC 183 assessed as growth inhibition after 24 hrs by agar well diffusion method; type: functional; details: MTCC 183, 24 h
Candida albicans [9] = assay: Antimicrobial activity against Candida albicans MTCC 227 assessed as growth inhibition after 24 hrs by agar well diffusion method; type: functional; details: MTCC 227, 24 h
Candida albicans [10] = assay: Antimicrobial activity against Candida albicans MTCC 854 assessed as growth inhibition after 24 hrs by agar well diffusion method; type: functional; details: MTCC 854, 24 h
Candida albicans [11] = assay: Antimicrobial activity against Candida albicans MTCC 1637 assessed as growth inhibition after 24 hrs by agar well diffusion method; type: functional; details: MTCC 1637, 24 h
Candida albicans [12] = assay: Antimicrobial activity against Candida albicans MTCC 3018 assessed as growth inhibition after 24 hrs by agar well diffusion method; type: functional; details: MTCC 3018, 24 h
Candida albicans [13] = assay: Antimicrobial activity against Candida albicans MTCC 3958 assessed as growth inhibition after 24 hrs by agar well diffusion method; type: functional; details: MTCC 3958, 24 h
Candida albicans [14] = assay: Antimicrobial activity against Candida albicans MTCC 4748 assessed as growth inhibition after 24 hrs by agar well diffusion method; type: functional; details: MTCC 4748, 24 h
Candida albicans [15] = assay: Antimicrobial activity against Candida albicans MTCC 7315 assessed as growth inhibition after 24 hrs by agar well diffusion method; type: functional; details: MTCC 7315, 24 h
Candida parapsilosis [16] = assay: Antimicrobial activity against Candida parapsilosis MTCC 1744 assessed as growth inhibition after 24 hrs by agar well diffusion method; type: functional; details: Lodderomyces parapsilosis, MTCC 1744, 24 h
[Candida] aaseri [17] = Antimicrobial activity against Candida aaseri MTCC 1962 assessed as growth inhibition after 24 hrs by agar well diffusion method; type: functional; details: Yamadazyma aaseri, MTCC 1962, 24 h
Nakaseomyces glabratus [18] = assay: Antimicrobial activity against Candida glabrata MTCC 3019 assessed as growth inhibition after 24 hrs by agar well diffusion method; type: functional; details: MTCC 3019, 24 h
Pichia kudriavzevii [19] = assay: Antimicrobial activity against Candida krusei MTCC 3020 assessed as growth inhibition after 24 hrs by agar well diffusion method; type: functional; details: MTCC 3020, 24 h
Pichia sporocuriosa [20] = assay: Antimicrobial activity against Issatchenkia hanoiensis MTCC 4755 assessed as growth inhibition after 24 hrs by agar well diffusion method; type: functional; details: MTCC 4755, 24 h
Staphylococcus aureus [21] = assay: Bactericidal activity against Staphylococcus aureus MTCC 96 after 24 hrs by serial dilution method; type: functional; details: MTCC 96, 24 h
Bacillus subtilis [22] = assay: Bactericidal activity against Bacillus subtilis MTCC 121 after 24 hrs by serial dilution method; type: functional; details: MTCC 121, 24 h
Staphylococcus aureus [23] = assay: Bactericidal activity against Staphylococcus aureus MLS16 MTCC 2940 after 24 hrs by serial dilution method; type: functional; details: MLS16 MTCC 2940, 24 h
Micrococcus luteus [24] = assay: Bactericidal activity against Micrococcus luteus MTCC 2470 after 24 hrs by serial dilution method; type: functional; details: MTCC 2470, 24 h
Raoultella planticola [25] = assay: Bactericidal activity against Klebsiella planticola MTCC 530 after 24 hrs by serial dilution method; type: functional; details: MTCC 530, 24 h
Escherichia coli [26] = assay: Bactericidal activity against Escherichia coli MTCC 739 after 24 hrs by serial dilution method; type: functional; details: MTCC 739, 24 h
Candida albicans [27] = assay: Fungicidal activity against Candida albicans MTCC 3017 after 24 hrs by serial dilution method; type: functional; details: MTCC 3017, 24 h
Candida albicans [28] = assay: Fungicidal activity against Candida albicans MTCC 183 after 24 hrs by serial dilution method; type: functional; details: MTCC 183, 24 h
Candida albicans [29] = assay: Fungicidal activity against Candida albicans MTCC 227 after 24 hrs by serial dilution method; type: functional; details: MTCC 227, 24 h
Candida albicans [30] = assay: Fungicidal activity against Candida albicans MTCC 854 after 24 hrs by serial dilution method; type: functional; details: MTCC 854, 24 h
Candida albicans [31] = assay: Fungicidal activity against Candida albicans MTCC 1637 after 24 hrs by serial dilution method; type: functional; details: MTCC 1637, 24 h
Candida albicans [32] = assay: Fungicidal activity against Candida albicans MTCC 3018 after 24 hrs by serial dilution method; type: functional; details: MTCC 3018, 24 h
Candida albicans [33] = assay: Fungicidal activity against Candida albicans MTCC 3958 after 24 hrs by serial dilution method; type: functional; details: MTCC 3958, 24 h
Candida albicans [34] = assay: Fungicidal activity against Candida albicans MTCC 4748 after 24 hrs by serial dilution method; type: functional; details: MTCC 4748, 24 h
Candida albicans [35] = assay: Fungicidal activity against Candida albicans MTCC 7315 after 24 hrs by serial dilution method; type: functional; details: MTCC 7315, 24 h
Candida parapsilosis [36] = assay: Fungicidal activity against Candida parapsilosis MTCC 1744 after 24 hrs by serial dilution method; type: functional; details: Lodderomyces parapsilosis, MTCC 1744, 24 h
[Candida] aaseri [37] = Fungicidal activity against Candida aaseri MTCC 1962 after 24 hrs by serial dilution method; type: functional; details: Yamadazyma aaseri, MTCC 1962, 24 h
Nakaseomyces glabratus [38] = assay: Fungicidal activity against Candida glabrata MTCC 3019 after 24 hrs by serial dilution method; type: functional; details: MTCC 3019, 24 h
Pichia kudriavzevii [39] = assay: Fungicidal activity against Candida krusei MTCC 3020 after 24 hrs by serial dilution method; type: functional; details: MTCC 3020, 24 h
Pichia sporocuriosa [40] = assay: Fungicidal activity against Issatchenkia hanoiensis MTCC 4755 after 24 hrs by serial dilution method; type: functional; details: MTCC 4755, 24 h
Staphylococcus aureus [41] = assay: Antibiofilm activity against Staphylococcus aureus MTCC 96 after 24 hrs by crystal violet staining based assay; type: functional, organism-based; details: MTCC 96, 24 h
In short: (§1)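 Biofilm inhibition tested for amine esters and esterquats. IC50 values (µg/mL) are the mean of three determinations, with ciprofloxacin as reference.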

Bacillus subtilis [42] = assay: Antibiofilm activity against Bacillus subtilis MTCC 121 after 24 hrs by crystal violet staining based assay; type: functional, organism-based; details: MTCC 121, 24 h; in short: as §1
Staphylococcus aureus [43] = assay: Antibiofilm activity against Staphylococcus aureus MLS16 MTCC 2940 after 24 hrs by crystal violet staining based assay; type: functional, organism-based; details: MLS16 MTCC 2940, 24 h; in short: as §1
Micrococcus luteus [44] = assay: Antibiofilm activity against Micrococcus luteus MTCC 2470 after 24 hrs by crystal violet staining based assay; type: functional, organism-based; details: MTCC 2470, 24 h; in short: as §1
Staphylococcus aureus [45] = assay: Bactericidal activity against Staphylococcus aureus MLS16 MTCC 2940 sessile forms assessed as increase in intracellular ROS accumulation in at 0.5 to 2 ug/mL after 24 hrs by DCFHDA staining based fluorometric assay; type: functional, organism-based
In short: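 Intracellular ROS measured in cells of mature biofilms using the general ROS fluorescent probe 2′,7′-dichlorofluorescein-diacetate (DCFH-DA), read as increase in fluorescence. Sessile cells and the supernatant were measured separately.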

MIC (Staphylococcus aureus [1]): 3.9 µg/mL
MIC (Bacillus subtilis [2]): 7.8 µg/mL
MIC (Staphylococcus aureus [3]): 3.9 µg/mL
MIC (Micrococcus luteus [4]): 1.9 µg/mL
MIC (Escherichia coli [6]): > 125 µg/mL
MIC (Pseudomonas aeruginosa): > 125 µg/mL
MIC (Candida albicans [7]): 7.8 µg/mL
MIC (Candida albicans [8]): 15.6 µg/mL
MIC (Candida albicans [9]): 15.6 µg/mL
MIC (Candida albicans [10]): 31.2 µg/mL
MIC (Candida albicans [11]): 15.6 µg/mL
MIC (Candida albicans [12]): 15.6 µg/mL
MIC (Candida albicans [13]): 15.6 µg/mL
MIC (Candida albicans [14]): 7.8 µg/mL
MIC (Candida albicans [15]): 15.6 µg/mL
MIC (Candida parapsilosis [16]): 15.6 µg/mL
MIC ([Candida] aaseri [17]): 7.8 µg/mL
MIC (Nakaseomyces glabratus [18]): 15.6 µg/mL
MIC (Pichia kudriavzevii [19]): 31.2 µg/mL
MIC (Pichia sporocuriosa [20]): 15.6 µg/mL
IC50 (Staphylococcus aureus [41]): 1.9 µg/mL
IC50 (Bacillus subtilis [42]): 4.1 µg/mL
IC50 (Staphylococcus aureus [43]): 0.9 µg/mL
IC50 (Micrococcus luteus [44]): 1.5 µg/mL
Compound: CCCCCC[N+](C)(CCCCCCCCCCC(=O)OC)CCCCCCCCCCC(=O)OC.[Cl-]
MIC (Raoultella planticola [5]): > 125 µg/mL
MBC (Staphylococcus aureus [21]): 7.8 µg/mL
MBC (Bacillus subtilis [22]): 15.6 µg/mL
MBC (Staphylococcus aureus [23]): 3.9 µg/mL
MBC (Micrococcus luteus [24]): 3.9 µg/mL
MBC (Raoultella planticola [25]): > 125 µg/mL
MBC (Escherichia coli [26]): > 125 µg/mL
MFC (Candida albicans [27]): 15.6 µg/mL
MFC (Candida albicans [28]): 31.2 µg/mL
MFC (Candida albicans [29]): 31.2 µg/mL
MFC (Candida albicans [30]): 62.5 µg/mL
MFC (Candida albicans [31]): 31.2 µg/mL
MFC (Candida albicans [32]): 31.2 µg/mL
MFC (Candida albicans [33]): 15.6 µg/mL
MFC (Candida albicans [34]): 7.8 µg/mL
MFC (Candida albicans [35]): 31.2 µg/mL
MFC (Candida parapsilosis [36]): 31.2 µg/mL
MFC ([Candida] aaseri [37]): 15.6 µg/mL
MFC (Nakaseomyces glabratus [38]): 31.2 µg/mL
MFC (Pichia kudriavzevii [39]): 62.5 µg/mL
MFC (Pichia sporocuriosa [40]): 31.2 µg/mL
Activity (Staphylococcus aureus [45]): Active
